Reference: ChEMBL document CHEMBL4325885, “Design, synthesis, and biological evaluation of novel phenol ether derivatives as non-covalent proteasome inhibitors” (Eur J Med Chem, 2019)

Legend:
[1] = target: T1, Proteasome Macropain subunit MB1 (Homo sapiens) (UniProt P28074); experiment: Inhibition of human chymotrypsin-like activity of 20S constitutive proteasome at 10 uM using Suc-LLVY-AMC as substrate preincubated for 15 mins followed by substrate addition by fluorescence assay relative to control
T1 sequence (whole entry): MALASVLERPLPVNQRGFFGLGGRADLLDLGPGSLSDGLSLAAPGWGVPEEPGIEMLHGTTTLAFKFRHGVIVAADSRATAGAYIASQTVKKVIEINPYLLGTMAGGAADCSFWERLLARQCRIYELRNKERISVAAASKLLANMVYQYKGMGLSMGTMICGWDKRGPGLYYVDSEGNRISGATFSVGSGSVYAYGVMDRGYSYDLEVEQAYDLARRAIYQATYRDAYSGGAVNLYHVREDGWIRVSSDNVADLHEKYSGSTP

[2] = Stability in human liver microsomes assessed as drug degradation at 1 uM measured within 30 mins in presence of NADPH by LC-MS/MS analysis; type: ADME, Microsome; details: read-out: Drug degradation
Summary of the method: (§1)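 Pooled human liver microsomes at 1.0 mg/mL protein in 0.1 M phosphate buffer saline pH 7.4 with 1 mM NADPH, preincubated 5 min at 37 °C. Reaction started by adding test compound at 1 μM, then incubated 0, 10, 20 or 30 min. Compound disappearance monitored.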

[3] = target: T2, Proteasome Macropain subunit MB1 (Homo sapiens, UniProt P28074); experiment: Inhibition of human chymotrypsin-like activity of 20S constitutive proteasome using Suc-LLVY-AMC as substrate preincubated for 15 mins followed by substrate addition by fluorescence assay
T2 sequence (P28074 whole entry): T1 sequence (whole entry)

[4] = target: T3, Proteasome subunit beta type-8 (Homo sapiens, UniProt P28062); experiment: Inhibition of 20S immunoproteasome LMP7 (unknown origin) using Ac-ANW-AMC as substrate preincubated for 15 mins followed by substrate addition by fluorescence assay
T3 sequence (P28062 whole entry): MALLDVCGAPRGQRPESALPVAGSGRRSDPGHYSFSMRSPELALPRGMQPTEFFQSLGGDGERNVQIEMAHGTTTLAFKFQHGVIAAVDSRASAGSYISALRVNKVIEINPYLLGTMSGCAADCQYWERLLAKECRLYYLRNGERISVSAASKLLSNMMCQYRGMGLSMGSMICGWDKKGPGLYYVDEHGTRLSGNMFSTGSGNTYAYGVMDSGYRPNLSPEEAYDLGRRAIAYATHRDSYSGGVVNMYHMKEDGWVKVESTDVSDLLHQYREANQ

[5] = system: HepG2; experiment: Antiproliferative activity against human HepG2 cells after 72 hrs by MTT assay; type: functional, cell-based; details: HepG2, 72 h
Summary of the method: (§2)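 Cells kept at 37 °C, 5% CO2; HGC27 in RPMI-1640 and HepG2 in IMDM, each with 10% FBS and penicillin/streptomycin. Seeded at 1×10⁵ cells/well, then exposed to graded compound concentrations or 0.2% DMSO for 72 h. MTT (5 mg/mL) added for 4 h, formazan dissolved in DMSO, absorbance read at 570 nm. Inhibition = (A_control − A_sample)/A_control; IC50 from variable-slope sigmoidal fit.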

[6] = system: HGC-27; experiment: Antiproliferative activity against human HGC27 cells after 72 hrs by MTT assay; type: functional, cell-based; details: HGC-27, 72 h; summary of the method: as §2
[7] = system: RPMI-8226; experiment: Antiproliferative activity against human RPMI8226 cells after 72 hrs by MTS/PMS assay; type: functional, cell-based; details: RPMI-8226, 72 h
Summary of the method: (§3)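 Cells kept at 37 °C, 5% CO2; RPMI 8226 and MM.1S in RPMI-1640, MV-4-11 in IMDM, each with 10% FBS and penicillin/streptomycin. Seeding per well: RPMI 8226 5×10³, MM.1S 3×10⁴, MV-4-11 8×10³. Graded compound concentrations or 0.2% DMSO for 72 h. MTS/PMS added for 2-4 h at 37 °C, OD read at 490 nm minus 690 nm background. IC50 from variable-slope sigmoidal fit.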

[8] = system: MM1.S; experiment: Antiproliferative activity against human MM1S cells after 72 hrs by MTS/PMS assay; type: functional, cell-based; summary of the method: as §3
[9] = system: MV4-11; experiment: Antiproliferative activity against human MV4-11 cells after 72 hrs by MTS/PMS assay; type: functional, cell-based; details: MV4-11, 72 h; summary of the method: as §3
[10] = Stability in human liver microsomes at 1 uM measured after 30 mins in presence of NADPH by LC-MS/MS analysis; type: ADME, Microsome; details: 0.5 h; summary of the method: as §1

`CCCc1ccc(OCC(=O)N(Cc2nc(-c3cccnc3)no2)C(C)C)cc1` showed an inhibition [1] of 80.2%, a metabolised at 0.5 h, 1 µM [2] of over 50% and an IC50 [3] of 92 nM. It also gave an IC50 [4] of over 10000 nM, an IC50 [5] of 2950 nM and an IC50 [6] of 3350 nM. For the same compound, the IC50 [7] was over 20000 nM, the IC50 [8] was over 20000 nM and the IC50 [9] was over 20000 nM.
With `CCCc1ccc(OCC(=O)N(CCNC(=O)NCc2cccnc2)C(C)C)cc1` the inhibition [1] was 38.7%.
With `CCCCCc1ccc(OCC(=O)N(CC(=O)Nc2ccnnc2)C(C)C)cc1` the IC50 [3] was 64 nM.
With `COC(=O)Cc1ccc(OCC(=O)N(CC(=O)Nc2ccnnc2)C(C)C)cc1` the IC50 [3] was 1560 nM.
`CCCc1ccc(OCC(=O)N(CC(=O)Nc2cncnc2)C(C)C)cc1` gave an IC50 [3] of 280 nM.
For `CC(C)N(CC(=O)Nc1ccnnc1)C(=O)COc1ccc(CCO)cc1`, the IC50 [3] was 968 nM.
For `CCCc1ccc(OCC(=O)N(CCNC(=O)Nc2cccnc2)C(C)C)cc1`, the inhibition [1] was 13.8%.
With `CCCc1ccc(OCC(=O)N(CC(=O)Nc2ccccc2OC)C(C)C)cc1` the IC50 [3] was over 10000 nM.
`CCc1ccc(OCC(=O)N(CC(=O)Nc2ccnnc2)C(C)C)cc1` gave an IC50 [3] of 243 nM.
With `CCCc1ccc(OCC(=O)N(CC(=O)Nc2nncs2)C(C)C)cc1` the IC50 [3] was 3860 nM.
`CCCc1ccc(OCC(=O)N(CC(=O)Nc2ccc(S(C)(=O)=O)cc2)C(C)C)cc1` gave an IC50 [3] of 230 nM, an IC50 [4] of over 10000 nM and an IC50 [5] of 2870 nM. It also gave an IC50 [6] of 2470 nM, an IC50 [7] of over 20000 nM and an IC50 [8] of over 20000 nM. The IC50 [9] was over 20000 nM.
For `CCCc1ccc(OCC(=O)N(CC(=O)Nc2cccc(OC)c2)C(C)C)cc1`, the IC50 [3] was 2000 nM.
Work on `CCCc1ccc(OCC(=O)N(CC(=O)Nc2ccc(OC)cc2)C(C)C)cc1` yielded an IC50 [3] of 952 nM.
Work on `CCCc1ccc(OCC(=O)N(CCNC(=O)c2cccnc2)C(C)C)cc1` yielded an inhibition [1] of 30.8%.
For `CCCc1ccc(OCC(=O)N(CC(=O)NCc2cccnc2)C(C)C)cc1`, the inhibition [1] was 1.16%.
With `CCCc1ccc(OCC(=O)N(CC(=O)Nc2ccc(C(F)(F)F)cc2)C(C)C)cc1` the IC50 [3] was 922 nM.
Work on `CC(C)N(CC(=O)Nc1ccnnc1)C(=O)COc1ccc(Br)cc1` yielded an IC50 [3] of 405 nM.
`CCCc1ccc(OCC(=O)N(CC(=O)Nc2ccc(F)cc2)C(C)C)cc1` gave an IC50 [3] of 1200 nM.
Compound `COc1ccc(OCC(=O)N(CC(=O)Nc2ccnnc2)C(C)C)cc1` has an IC50 [3] of 579 nM.
Work on `CCOc1ccc(OCC(=O)N(CC(=O)Nc2ccnnc2)C(C)C)cc1` yielded an IC50 [3] of 259 nM.
Work on `CCCc1ccc(OCC(=O)N(CC(=O)Nc2ccc3ccccc3c2)C(C)C)cc1` yielded an IC50 [3] of 5910 nM.
Work on `CCCc1ccc(OCC(=O)N(CC(=O)Nc2ccncc2)C(C)C)cc1` yielded an IC50 [3] of 100 nM.
With `CCCCc1ccc(OCC(=O)N(CC(=O)Nc2ccnnc2)C(C)C)cc1` the Stability [10] was “Stable”, the IC50 [3] was 49 nM and the IC50 [4] was over 10000 nM. It also gave an IC50 [5] of 3910 nM, an IC50 [6] of 4620 nM and an IC50 [7] of over 20000 nM. For the same compound, the IC50 [8] was over 20000 nM and the IC50 [9] was over 20000 nM.
With `CCCc1ccc(OCC(=O)N(CC(=O)Nc2ccc(OC)c(OC)c2)C(C)C)cc1` the IC50 [3] was 4730 nM.
In the case of `CC(C)N(CC(=O)Nc1ccnnc1)C(=O)COc1ccc(C(F)(F)F)cc1`, the IC50 [3] is reported as 952 nM.
In the case of `CCCc1ccc(OCC(=O)N(CC(=O)Nc2ccon2)C(C)C)cc1`, the IC50 [3] is reported as 2010 nM.
Compound `CCCc1ccc(OCC(=O)N(CCC(=O)NCc2cccnc2)C(C)C)cc1` has an inhibition [1] of 12.7%.
Compound `CCCc1ccc(OCC(=O)N(CC(=O)Nc2ccnnc2)C(C)C)cc1` has an IC50 [3] of 89 nM.
In the case of `CCCc1ccc(OCC(=O)N(CC(=O)Nc2ccccn2)C(C)C)cc1`, the IC50 [3] is reported as 836 nM.
`CCCc1ccc(OCC(=O)N(CC(=O)Nc2cnccn2)C(C)C)cc1` showed an IC50 [3] of 395 nM.
For `CCCc1ccc(OCC(=O)N(CC(=O)Nc2cccnc2)C(C)C)cc1`, the inhibition [1] was 58.2%, the Stability [10] was “Stable” and the IC50 [3] was 1680 nM.
For `Cc1ccc(OCC(=O)N(CC(=O)Nc2ccnnc2)C(C)C)cc1`, the IC50 [3] was 481 nM.
With `CC(C)Cc1ccc(OCC(=O)N(CC(=O)Nc2ccnnc2)C(C)C)cc1` the IC50 [3] was 118 nM.
`CCCc1ccc(OCC(=O)N(CC(=O)Nc2nc3ccc(OC)cc3s2)C(C)C)cc1` showed an IC50 [3] of 1110 nM.
`CCCc1ccc(OCC(=O)N(CCC(=O)Nc2cccnc2)C(C)C)cc1` showed an inhibition [1] of 15.5%.
`CCCc1ccc(OCC(=O)N(CC(=O)Nc2ccc(C#N)cc2)C(C)C)cc1` showed an IC50 [3] of 361 nM.
